Results taken from ChEMBL document CHEMBL1123103, “Pyrimidinones. 1. 2-Amino-5-halo-6-aryl-4(3H)-pyrimidinones. Interferon-inducing antiviral agents” (1985).
Activity calls are given as the source filed them. The calls are words filed in the database; no cut-off is given here.

Legend:
[1] = test system: Semliki Forest virus; assay: Effective dose administered intraperitoneally againist Forest virus infected mice; format: functional, organism-based
In short: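 Drug was suspended in 0.9% NaCl or in a carboxymethylcellulose/polysorbate 80/benzyl alcohol/NaCl vehicle. Deaths were recorded daily for 6 days, with 24 mice per group. The ED50 is the minimal dose protecting 50% of mice, calculated by probit analysis.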

[2] = test system: Semliki Forest virus; assay: Antiviral activity against Forest virus (SFV); format: functional
In short: (§1)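 ICR or CD-1 mice of both sexes got one drug dose by the route in the line (ip, po or sc). The drug was a suspension in 0.9% NaCl or in a CMC/polysorbate 80/benzyl alcohol/NaCl vehicle. […] Deaths were recorded daily for 6 days, 24 mice/group. ED50 is the minimal dose protecting 50% of mice, by probit analysis.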

[3] = test system: Vesicular stomatitis virus; assay: Evaluation for serum interferon response from a single 800 mg/kg intraperitoneal administration in vesicular stomatitis virus on […] cells.; format: functional
In short: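 Mice got a single ip 800 mg/kg dose. Blood was drawn 3, 6, 8 and 12 h later from five mice per group and pooled. Interferon titer was measured by plaque reduction with vesicular stomatitis virus on L929 cells. Titer is the reciprocal serum dilution cutting plaques by 50% versus untreated cultures. Peak response within 24 h was banded: ≥2000, ~500-1000, ~50-500, ~10-50 U/mL.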

[4] = test system: Human alphaherpesvirus 1; assay: Intraperitoneal administration against herpes simplex virus type-1 (HSV-1) infected mice; format: functional
In short: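 ICR or CD-1 mice got drug ip in saline as the total daily dose (mg/kg/day). It was split into doses at -40, -28, -20, -3 and +3 h relative to ip inoculation with 5.6×10^4 pfu HSV-1. Mice were followed for 22 days, 15/group. Protection index = (control mortality − treated mortality)/control mortality; >0.25 counted active. Only the lowest protective dose is recorded.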

[5] = test system: Semliki Forest virus; assay: Effective dose administered subcutaneously againist Forest virus infected mice; format: functional; settings: sc; in short: as §1
[6] = test system: Semliki Forest virus; assay: Effective dose administered perorally againist Forest virus infected mice; format: functional; settings: po; in short: as §1

| SMILES | ED50 [1] | ED50 [2] [mg/kg] | IFN [3] | Protection index [4] | ED50 [5] [mg/kg] | ED50 [6] [mg/kg] |
| --- | --- | --- | --- | --- | --- | --- |
| COc1cccc(-c2nc(N)nc(O)c2Br)c1OC | inactive |  |  |  |  |  |
| Nc1nc(O)c(I)c(-c2cccc(I)c2)n1 |  | 125 | 50 units/mL | 0.53 |  |  |
| Nc1nc(O)c(Br)c(-c2cccc(O)c2)n1 | inactive |  |  | 0 |  |  |
| Nc1nc(O)c(Br)c(-c2c(F)cc(F)cc2F)n1 | inactive |  |  | 0 |  |  |
| Nc1nc(O)c(Br)c(-c2cccc(Cl)c2)n1 |  | 30 | >=2000 ml | 0.78 | 300 | > 400 |
| Nc1nc(=O)c(Br)c(-c2ccccc2)[nH]1 [BROPIRIMINE] |  | 100 |  | 0.6 | 50 | 100 |
| Nc1nc(O)c(Br)c(-c2cc(Cl)ccc2Cl)n1 |  | 180 | >=2000 ml |  | > 400 | > 400 |
| Nc1nc(O)c(I)c(-c2cccc(C(F)(F)F)c2)n1 |  | 160 | >=2000 ml | 0.36 | > 400 | > 400 |
| CCOCCOc1cccc(-c2nc(N)nc(O)c2Br)c1 |  |  |  | 0.55 |  |  |
| COc1ccccc1-c1nc(N)nc(O)c1Br |  | 15 | 50 units/mL | 0.92 | 100 | > 400 |
| Nc1cccc(-c2nc(N)nc(O)c2Br)c1 | inactive |  |  |  |  |  |
| Nc1nc(O)c(I)c(-c2cc(F)ccc2F)n1 |  | 95 | >=2000 ml | 0 |  | > 400 |
| Nc1nc(O)c(Cl)c(-c2cccc([N+](=O)[O-])c2)n1 |  | 140 | 50 units/mL | 0.92 | 380 | > 400 |
| Nc1nc(O)c(I)c(-c2cc(F)cc(F)c2)n1 |  | 230 | >=2000 ml | 0 |  | > 400 |
| COc1cc(OC)cc(-c2nc(N)nc(O)c2Cl)c1 |  | 90 |  |  |  |  |
| Nc1nc(O)c(I)c(-c2ccccn2)n1 |  | 215 | >=2000 ml |  | > 400 | 235 |
| Nc1nc(O)c(Br)c(-c2ccc(Cl)c(Cl)c2)n1 |  | 215 |  | 0.29 | > 400 | > 400 |
| Nc1nc(O)c(I)c(-c2cccc([N+](=O)[O-])c2)n1 |  | 90 | >=2000 ml | 0.6 | 155 | > 400 |
| Nc1nc(O)c(Br)c(-c2cccnc2)n1 |  | 75 |  | 0.45 | > 400 | > 400 |
| Nc1nc(O)c(I)c(-c2c(F)cccc2F)n1 |  | 285 |  |  |  |  |
| Nc1nc(O)c(I)c(-c2ccccc2)n1 |  | 50 | 50 units/mL | 0.86 | 25 | > 400 |
| Nc1nc(O)c(Cl)c(-c2cccc(Cl)c2)n1 |  | 135 | 50 units/mL | 0.86 | > 400 | > 400 |
| Nc1nc(O)c(Cl)c(-c2ccc(F)cc2)n1 |  | 300 |  | 0.85 | 355 | > 400 |
| Nc1nc(O)c(Cl)c(-c2cc(F)cc(F)c2)n1 |  | 185 | 50 units/mL | 0.5 |  | > 400 |

| SMILES | ED50 [1] | ED50 [2] [mg/kg] | IFN [3] | Protection index [4] | ED50 [5] [mg/kg] | ED50 [6] [mg/kg] |
| --- | --- | --- | --- | --- | --- | --- |
| Nc1nc(O)c(Cl)c(-c2ccc(OCc3ccccc3)cc2)n1 | inactive |  |  |  |  |  |
| Nc1nc(O)c(Cl)c(-c2cccc(O)c2)n1 |  |  |  | 0.5 |  |  |
| Nc1nc(O)c(I)c(-c2cccc(F)c2F)n1 |  | > 400 | >=2000 ml | 0.34 |  | 365 |
| Nc1nc(O)c(I)c(-c2cc(Cl)ccc2Cl)n1 |  | 305 | >=2000 ml | 0 | 115 | 75 |
| Nc1nc(O)c(I)c(-c2ccccc2Cl)n1 |  | 90 |  | 0.13 |  |  |
| CCOCCOc1cccc(-c2nc(N)nc(O)c2I)c1 |  |  |  | 0.21 |  |  |
| Nc1nc(O)c(Cl)c(-c2cccc(I)c2)n1 | inactive |  |  |  |  |  |
| Cc1ccccc1-c1nc(N)nc(O)c1I |  | 175 |  | 0.13 | 205 | > 400 |
| Nc1nc(O)c(Br)c(-c2ccccc2O)n1 | inactive |  |  |  |  |  |
| Nc1nc(O)c(Br)c(-c2ccco2)n1 |  | 295 | 50 units/mL | 0.14 | > 400 | > 400 |
| CCOc1cccc(-c2nc(N)nc(O)c2Cl)c1 |  |  |  | 0.13 |  |  |
| Nc1nc(O)c(Br)c(-c2cccc([N+](=O)[O-])c2)n1 |  | 140 |  | 0.53 | > 400 | > 400 |
| Nc1nc(O)c(Br)c(-c2c(F)ccc(F)c2F)n1 | inactive |  |  | 0 |  |  |
| Nc1nc(O)c(I)c(-c2ccc(Cl)c(Cl)c2)n1 |  | 115 | >=2000 ml | 0.36 | 240 | > 400 |
| Nc1nc(O)c(Cl)c(-c2cccc3ccccc23)n1 |  | 80 |  | 0.54 | > 400 | > 400 |
| Nc1nc(O)c(I)c(-c2ccc(C(=O)O)cc2)n1 |  | 380 |  |  |  |  |
| Nc1nc(O)c(Cl)c(-c2ccccc2Cl)n1 |  | 300 | 50 units/mL |  |  |  |
| COc1cc(OC)cc(-c2nc(N)nc(O)c2I)c1 |  | 55 |  |  |  |  |
| Nc1nc(O)c(Br)c(-c2ccoc2)n1 |  | > 400 |  |  |  |  |
| COc1cccc(-c2nc(N)nc(O)c2Cl)c1OC | inactive |  |  |  |  |  |
| Nc1nc(O)c(Br)c(-c2ccccc2Cl)n1 |  | 285 |  |  |  |  |
| Nc1nc(O)c(Br)c(-c2cccc(F)c2F)n1 |  | 115 | >=2000 ml | 0.54 |  | 330 |
| Nc1nc(O)c(Cl)c(-c2cc(Cl)ccc2Cl)n1 |  | 120 | >=2000 ml | 0.47 | 115 | 200 |
| Nc1nc(O)c(Br)c(-c2cccc(I)c2)n1 |  | 355 |  |  | > 400 | 170 |

| SMILES | ED50 [1] | ED50 [2] [mg/kg] | IFN [3] | Protection index [4] | ED50 [5] [mg/kg] | ED50 [6] [mg/kg] |
| --- | --- | --- | --- | --- | --- | --- |
| Nc1nc(O)c(Br)c(-c2cnccn2)n1 |  | 65 |  |  | 365 | > 400 |
| Nc1nc(O)c(Cl)c(-c2ccco2)n1 |  | 120 |  |  |  |  |
| Nc1nc(O)c(I)c(-c2ccncc2)n1 |  | 365 |  |  | > 400 | > 400 |
| Nc1nc(O)c(Br)c(-c2cc(F)ccc2F)n1 |  | 165 | >=2000 ml | 0 |  | > 400 |
| CCOc1cccc(-c2nc(N)nc(O)c2Br)c1 |  |  |  | 0.4 |  |  |
| N#Cc1ccc(-c2nc(N)nc(O)c2I)cc1 | inactive |  |  | 0 |  |  |
| COc1cccc(-c2nc(N)nc(O)c2I)c1OC | inactive |  |  |  |  |  |
| COc1ccccc1-c1nc(N)nc(O)c1I |  | 25 | 50 units/mL | 0.69 | 120 | > 400 |
| Nc1nc(O)c(Br)c(-c2ccc(OCc3ccccc3)cc2)n1 | inactive |  |  |  |  |  |
| Nc1nc(O)c(I)c(-c2cccnc2)n1 |  | 130 | 50 units/mL | 0 | 175 | > 400 |
| Nc1nc(O)c(Cl)c(-c2ccc(Cl)c(Cl)c2)n1 |  | 225 |  | 0 | > 400 | > 400 |
| Nc1nc(O)c(Cl)c(-c2ccccc2O)n1 |  |  |  | 0.61 |  |  |
| CCOc1cccc(-c2nc(N)nc(O)c2I)c1 |  |  |  | 0 |  |  |
| Cc1ccccc1-c1nc(N)nc(O)c1Br |  | 60 |  | 0.2 | > 400 | > 400 |
| Nc1nc(O)c(Br)c(-c2cc(F)cc(F)c2)n1 |  | 150 | 50 units/mL | 0 |  |  |
| Nc1nc(O)c(Cl)c(-c2ccccc2)n1 |  | 100 | >=2000 ml | 0.62 | 105 | 90 |
| Nc1nc(O)c(I)c(-c2ccc(OCc3ccccc3)cc2)n1 |  | > 400 |  |  |  |  |
| Nc1nc(O)c(Br)c(-c2ccccn2)n1 |  | 75 | >=2000 ml |  | 65 | 310 |
| Nc1nc(O)c(Br)c(-c2cc(Br)c(O)c(Br)c2)n1 | inactive |  |  |  |  |  |
| COc1cc(OC)cc(-c2nc(N)nc(O)c2Br)c1 |  | 15 |  |  |  |  |
| Nc1nc(O)c(I)c(-c2ccc(F)cc2)n1 |  | 245 | >=2000 ml | 0.29 | 250 | 260 |
| Nc1nc(O)c(I)c(-c2cc(Cl)cc(Cl)c2)n1 |  | 140 | 50 units/mL | 0.4 | 225 | > 400 |
| COc1ccccc1-c1nc(N)nc(O)c1Cl |  | 20 | 50 units/mL | 0.53 |  | > 400 |
